From PubChem
Rows were chosen to be rich in hits. Some 5.1% of all compounds tested hit in one or more screens of this group.
STAT3 activator – activators of IL-6 induced STAT3 signaling; U3A cells, IL-6 STAT3-luciferase reporter, luminescence; 100% = signal with IL-6 EC80 alone; activation (% of control), % at 5.6 µM; actives 0.91% (n = 190,000); AID 871;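 active = activation above the screen-wide mean of compound activation plus 3 SD, cut at about 130% in these data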
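system = STAT3-luciferase reporter U3A cells | reagent = IL-6 stimulus at 33 ng/mL final | timing = 1 h compound pre-exposure, 6 h IL-6 stimulation, 37 °C | measured by = luminescence | evaluation = % activation versus median of IL-6-stimulated wells | control set = IL-6-only wells as 100% reference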
NF-kB neuron act – raises NF-kB expression in human neuronal cells; actives 1.6% (n = 190,000); NF-kB reporter expression; active compounds read high; AID 1239; fold change at 12.5 µM; in the data active = fold change above about 3.3
STAT1 inh – STAT1 signaling inhibition; inhibition, % at 5.5 µM; AID 920; NIH 3T3 STAT1-luciferase reporter, IFN-gamma, luminescence; actives 0.35% (n = 200,000);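 active = inhibition above a set limit, the mean inhibition across all tested compounds plus 3 SD, cut at about 34% in these data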
APP 5'UTR act – APP 5'UTR luciferase reporter activation; activation, % at 2 µM; AID 1276; SH-SY5Y APP 5'UTR luciferase reporter, luminescence; zero percent = DMSO vehicle wells; actives 1% (n = 190,000);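 active = activation above a set limit, based on mean plus 3 SD of controls, cut at about 140% in these data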
STAT3 inh – reduces IL-6 driven STAT3 reporter signal; U3A cells, IL-6 STAT3-luciferase reporter, luminescence; host cell line lacks STAT1; inhibition, % at 5.5 µM; actives 0.89% (n = 190,000); AID 862;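 active = inhibition above the mean inhibition across all screened compounds plus 3 SD, cut at about 44% in these data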
STAT1 act – STAT1 signaling activation; NIH 3T3 STAT1-luciferase reporter, IFN-gamma, luminescence; 100% = IFN-gamma alone, no compound; AID 932; activation (% of control), % at 5.5 µM; actives 2.6% (n = 200,000);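 active = activation above the screen-wide mean activation plus 3 SD, cut at about 130% in these data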
A number is an active result.

What do the screens show for `CC1=Nc2nc(N3CCCCC3)c(C#N)c3c4c(nc(c23)N1)N(c1ccc(C(C)C)cc1)C(=O)C4`?
STAT3 activator: inactive; NF-kB neuron act: inactive; STAT1 inh: inactive; APP 5'UTR act: inactive; STAT3 inh: inactive; STAT1 act: inactive

Results for Clc1ccc(/C=N/Nc2ccccn2)cc1 ?
STAT3 activator: inactive; NF-kB neuron act: inactive; STAT1 inh: inactive; APP 5'UTR act: inactive; STAT3 inh: inactive; STAT1 act: 135

Results for COC(=O)c1ccccc1NC(=O)CSc1nnc(-c2ccc(C)cc2)o1 ?
STAT3 activator: inactive; NF-kB neuron act: inactive; STAT1 inh: inactive; APP 5'UTR act: inactive; STAT3 inh: inactive; STAT1 act: inactive

How did Cc1ccc(S(=O)(=O)N(C)Cc2ccc(C(=O)N/N=C/c3ccc(OC(F)F)cc3)cc2)cc1 do in these assays?
STAT3 activator: inactive; NF-kB neuron act: inactive; STAT1 inh: inactive; APP 5'UTR act: inactive; STAT3 inh: inactive; STAT1 act: inactive

How did CC1=NNC(=O)/C1=C\c1cn(-c2ccccc2)nc1-c1ccc(Cl)cc1 do in these assays?
STAT3 activator: inactive; NF-kB neuron act: inactive; STAT1 inh: inactive; APP 5'UTR act: inactive; STAT3 inh: 61; STAT1 act: inactive

Results for C/C(=N\OCc1ccc(C#N)cc1)c1ccccc1 ?
STAT3 activator: inactive; NF-kB neuron act: inactive; STAT1 inh: inactive; APP 5'UTR act: inactive; STAT3 inh: inactive; STAT1 act: 142

Results for CCCS/C(N)=N/N=C/c1ccccc1O ?
STAT3 activator: inactive; NF-kB neuron act: 3.3; STAT1 inh: inactive; APP 5'UTR act: inactive; STAT3 inh: inactive; STAT1 act: inactive

How did Cc1ccc(-c2nc3cc(Cl)ccc3o2)cc1 do in these assays?
STAT3 activator: 134.6; NF-kB neuron act: 8.49; STAT1 inh: inactive; APP 5'UTR act: inactive; STAT3 inh: inactive; STAT1 act: 162.0

Results for COC(=O)c1sccc1NC(=O)c1csc(C)c1 ?
STAT3 activator: 135.6; NF-kB neuron act: inactive; STAT1 inh: inactive; APP 5'UTR act: inactive; STAT3 inh: inactive; STAT1 act: inactive

How did Cc1nc(NC(=O)c2ccc(Br)o2)sc1C do in these assays?
STAT3 activator: inactive; NF-kB neuron act: 4.7; STAT1 inh: inactive; APP 5'UTR act: inactive; STAT3 inh: inactive; STAT1 act: 130.3

How did C=CCNC(=S)N/N=C(\C)c1ccccn1 do in these assays?
STAT3 activator: inactive; NF-kB neuron act: inactive; STAT1 inh: inactive; APP 5'UTR act: inactive; STAT3 inh: inactive; STAT1 act: 136

Results for CC(=O)Nc1sc(N/N=C\c2cccc(Cl)c2)nc1-c1cccs1 ?
STAT3 activator: 133; NF-kB neuron act: inactive; STAT1 inh: inactive; APP 5'UTR act: inactive; STAT3 inh: inactive; STAT1 act: inactive

Results for S=c1nc(-c2ccccc2Cl)n(Cc2cccnc2)c2c1CCCC2 ?
STAT3 activator: inactive; NF-kB neuron act: inactive; STAT1 inh: inactive; APP 5'UTR act: inactive; STAT3 inh: inactive; STAT1 act: inactive

What do the screens show for `Cc1ccc(CNc2ccc(N3CCOCC3)cc2)s1`?
STAT3 activator: inactive; NF-kB neuron act: inactive; STAT1 inh: inactive; APP 5'UTR act: inactive; STAT3 inh: inactive; STAT1 act: 145

Results for CCOc1cc(-c2nc(-c3ccccc3OC)no2)cc(OCC)c1OCC ?
STAT3 activator: inactive; NF-kB neuron act: inactive; STAT1 inh: inactive; APP 5'UTR act: inactive; STAT3 inh: inactive; STAT1 act: inactive

What do the screens show for `O=S(=O)(c1ccc(OCC2CO2)cc1)c1ccc(OCC2CO2)cc1` (configuration not stated)?
STAT3 activator: inactive; NF-kB neuron act: inactive; STAT1 inh: inactive; APP 5'UTR act: inactive; STAT3 inh: inactive; STAT1 act: inactive

How did O=C(CCl)Nc1ccc(N=Nc2ccccc2)cc1 do in these assays?
STAT3 activator: inactive; NF-kB neuron act: inactive; STAT1 inh: inactive; APP 5'UTR act: inactive; STAT3 inh: inactive; STAT1 act: inactive

Results for CN(C)C(=O)c1nc2ccccc2s1 ?
STAT3 activator: inactive; NF-kB neuron act: inactive; STAT1 inh: inactive; APP 5'UTR act: inactive; STAT3 inh: inactive; STAT1 act: inactive

How did Cc1csc(NC(=O)CCCc2cccs2)n1 do in these assays?
STAT3 activator: inactive; NF-kB neuron act: inactive; STAT1 inh: inactive; APP 5'UTR act: inactive; STAT3 inh: inactive; STAT1 act: inactive

What do the screens show for `Cc1cccc2c1N(CCOc1ccccc1Cl)C(=O)C2=O`?
STAT3 activator: inactive; NF-kB neuron act: 3.7; STAT1 inh: inactive; APP 5'UTR act: inactive; STAT3 inh: inactive; STAT1 act: inactive

What do the screens show for `Cc1cc(C=C2C(=O)c3ccccc3C2=O)c(C)n1C`?
STAT3 activator: inactive; NF-kB neuron act: 6.3; STAT1 inh: inactive; APP 5'UTR act: inactive; STAT3 inh: inactive; STAT1 act: inactive

What do the screens show for `C/C(=N\Nc1ccc([N+](=O)[O-])cc1)c1ccc2c(c1)OCO2`?
STAT3 activator: inactive; NF-kB neuron act: inactive; STAT1 inh: inactive; APP 5'UTR act: inactive; STAT3 inh: inactive; STAT1 act: 136

How did CCCCNC(=O)Nc1nnc(-c2ccc(OCC)cc2)o1 do in these assays?
STAT3 activator: inactive; NF-kB neuron act: inactive; STAT1 inh: inactive; APP 5'UTR act: inactive; STAT3 inh: inactive; STAT1 act: inactive

How did COc1cc(/C=N\NC(=O)c2ccc(=O)[nH]n2)cc(OC)c1OC do in these assays?
STAT3 activator: inactive; NF-kB neuron act: 3.5; STAT1 inh: inactive; APP 5'UTR act: inactive; STAT3 inh: inactive; STAT1 act: inactive

What do the screens show for `O=C(O)c1c2c(nc3ccccc13)/C(=C/c1ccc(O)cc1)CC2`?
STAT3 activator: inactive; NF-kB neuron act: inactive; STAT1 inh: 43; APP 5'UTR act: inactive; STAT3 inh: 58; STAT1 act: inactive

How did COc1ccccc1C(O)(C(=O)NN(C)c1ccccc1)c1ccccc1OC do in these assays?
STAT3 activator: inactive; NF-kB neuron act: inactive; STAT1 inh: inactive; APP 5'UTR act: inactive; STAT3 inh: inactive; STAT1 act: inactive

How did CCCCN1C(=O)C(O)=C(C(C)=O)C1c1ccccc1[N+](=O)[O-] (configuration not stated) do in these assays?
STAT3 activator: inactive; NF-kB neuron act: inactive; STAT1 inh: inactive; APP 5'UTR act: inactive; STAT3 inh: inactive; STAT1 act: inactive

What do the screens show for `Cc1[nH]c2ccccc2c1-c1csc(NC(=O)CSCCO)n1`?
STAT3 activator: inactive; NF-kB neuron act: inactive; STAT1 inh: inactive; APP 5'UTR act: inactive; STAT3 inh: inactive; STAT1 act: inactive

What do the screens show for `O=C(CCc1nnc(CCCCc2ccccc2)o1)N(CCO)Cc1ccccc1`?
STAT3 activator: inactive; NF-kB neuron act: inactive; STAT1 inh: inactive; APP 5'UTR act: inactive; STAT3 inh: inactive; STAT1 act: inactive

What do the screens show for `O=C(Nc1ccc2c(c1)OCO2)c1ccncc1`?
STAT3 activator: inactive; NF-kB neuron act: inactive; STAT1 inh: inactive; APP 5'UTR act: inactive; STAT3 inh: inactive; STAT1 act: inactive
